{
  "source": "ChEMBL document CHEMBL1132417",
  "about": "“Novel esters and amides of nonsteroidal antiinflammatory carboxylic acids as antioxidants and antiproliferative agents” (J Med Chem, 1999)",
  "key": {"Bos taurus": {"species_on_record": "Bos taurus", "assay": "Inhibition of [Fe(2+)]/ascorbate-induced oxidation of bovine heart membranes(antioxidant BHMLO)", "assay_type": "functional", "procedure,_shortened": "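Bovine heart membranes (KCl-washed, 100000g pellet, 20 mg/mL protein stock in 25 mM HEPES/150 mM NaCl pH 7.4) were preincubated with compound for 30 min at 37 °C. Peroxidation was started with FeCl2/ascorbic acid and run for 15 min at 21 °C. TBARS were developed by heating at 80 °C and read at 540 nm against a malonaldehyde bis(dimethyl acetal) standard curve. IC50 by linear regression.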"}, "[1]": {"assay": "Inhibition of proliferation measured by inhibition of [3H]thymidine incorporation by HMVEC-L cells", "assay_type": "functional, cell-based, Homo sapiens", "procedure,_shortened": "(§1)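 Human lung microvascular endothelial cells (HMVEC-L, donor, passages 3–9) were grown in EGM-MV to 75–90% confluence. Cells were given compound in fresh medium at 37 °C for 18 h, then pulsed 6 h with [3H]thymidine (2.5 μCi per 200 μL). TCA-precipitated DNA was solubilised in SDS and counted by liquid scintillation. IC50 by linear regression, or % inhibition at the stated concentration.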"}, "[2]": {"assay": "(§2) Compound was evaluated for in vitro inhibition of proliferation measured by inhibition of [3H]thymidine incorporation by HMVEC-L cells", "assay_type": "functional, Homo sapiens", "parameters": "concentration or dose not given beside the values", "procedure,_shortened": "as §1"}, "HMVEC-L": {"tested_on": "HMVEC-L", "assay": "as §2", "assay_type": "functional", "parameters": "concentration or dose not given beside the values", "conditions": "Homo sapiens, dose or concentration not given here", "procedure,_shortened": "as §1"}},
  "data": [
    {"molecule": "COc1ccc2cc(C(C)C(=O)OCC3(C)CCc4c(C)c(O)c(C)c(C)c4O3)ccc2c1", "note": "(stereo not drawn)", "values": [
      {"measurement": "IC50", "setting": "Bos taurus", "result": 4.36, "unit": "µM"},
      {"measurement": "IC50", "setting": "[1]", "result": 11.3, "unit": "µM"}
    ]},
    {"molecule": "Cc1c(C)c2c(c(C)c1O)CCC(C)(C(=O)O)O2", "note": "(stereo not drawn) [TROLOX]", "values": [
      {"measurement": "IC50", "setting": "Bos taurus", "result": 25.6, "unit": "µM"},
      {"measurement": "Inhibition", "setting": "[2]", "result": 20, "unit": "%"}
    ]},
    {"molecule": "COc1ccc2cc([C@H](C)C(=O)NCC3(C)CCc4c(C)c(O)c(C)c(C)c4O3)ccc2c1", "note": "(stereo partly drawn)", "values": [
      {"measurement": "IC50", "setting": "Bos taurus", "result": 2.5, "unit": "µM"},
      {"measurement": "IC50", "setting": "[1]", "result": 4.3, "unit": "µM"}
    ]},
    {"molecule": "COc1ccc2cc([C@H](C)C(=O)O)ccc2c1", "note": "[NAPROXEN]", "values": [
      {"measurement": "IC50", "setting": "[1]", "result": "> 50", "unit": "µM"}
    ]},
    {"molecule": "COc1ccc2cc([C@H](C)C(=O)OCCC3(C)Cc4c(C)c(O)c(C)c(C)c4O3)ccc2c1", "note": "(stereo in doubt; 2c)", "values": [
      {"measurement": "IC50", "setting": "Bos taurus", "result": 5.1, "unit": "µM"},
      {"measurement": "IC50", "setting": "[1]", "result": 16.4, "unit": "µM"}
    ]},
    {"molecule": "VITAMIN E [listing 1 of 2 here]", "values": [
      {"measurement": "IC50", "setting": "Bos taurus", "result": 5170, "unit": "µM"}
    ]},
    {"molecule": "COc1ccc2cc([C@H](C)C(=O)OCC[C@]3(C)CCc4c(C)c(O)c(C)c(C)c4O3)ccc2c1", "values": [
      {"measurement": "IC50", "setting": "Bos taurus", "result": 9.6, "unit": "µM"},
      {"measurement": "IC50", "setting": "[1]", "result": 16.4, "unit": "µM"}
    ]},
    {"molecule": "COc1ccc2cc([C@H](C)C(=O)OCCC3(C)Cc4c(C)c(O)c(C)c(C)c4O3)ccc2c1", "note": "(stereo in doubt; 2a)", "values": [
      {"measurement": "IC50", "setting": "Bos taurus", "result": 4.87, "unit": "µM"},
      {"measurement": "IC50", "setting": "[1]", "result": 9.1, "unit": "µM"}
    ]},
    {"molecule": "VITAMIN E [listing 2 of 2 here]", "values": [
      {"measurement": "inhibition", "setting": "HMVEC-L", "result": 22, "unit": "%"}
    ]},
    {"molecule": "COc1ccc2cc(C(C)C(=O)OCCC3(C)CCc4c(C)c(OC(C)=O)c(C)c(C)c4O3)ccc2c1", "note": "(stereo not drawn)", "values": [
      {"measurement": "IC50", "setting": "Bos taurus", "result": 4.5, "unit": "µM"},
      {"measurement": "IC50", "setting": "[1]", "result": 11.5, "unit": "µM"}
    ]},
    {"molecule": "COc1ccc2cc([C@H](C)COC(=O)CC3(C)CCc4c(C)c(O)c(C)c(C)c4O3)ccc2c1", "note": "(stereo partly drawn)", "values": [
      {"measurement": "IC50", "setting": "Bos taurus", "result": 4.4, "unit": "µM"},
      {"measurement": "IC50", "setting": "[1]", "result": 12, "unit": "µM"}
    ]},
    {"molecule": "COc1ccc2cc(C(C)C(=O)NCCC3(C)CCc4c(C)c(O)c(C)c(C)c4O3)ccc2c1", "note": "(stereo not drawn)", "values": [
      {"measurement": "IC50", "setting": "Bos taurus", "result": 4.67, "unit": "µM"},
      {"measurement": "IC50", "setting": "[1]", "result": 7.4, "unit": "µM"}
    ]},
    {"molecule": "COc1ccc2cc([C@H](C)C(=O)OCC3(C)COc4c(C)c(C)c(O)c(C)c43)ccc2c1", "note": "(stereo partly drawn)", "values": [
      {"measurement": "IC50", "setting": "Bos taurus", "result": 5.2, "unit": "µM"},
      {"measurement": "IC50", "setting": "[1]", "result": 19, "unit": "µM"}
    ]},
    {"molecule": "COc1ccc2cc(C(C)C(=O)OCC[C@@]3(C)CCc4c(C)c(O)c(C)c(C)c4O3)ccc2c1", "note": "(single isomer, unassigned)", "values": [
      {"measurement": "IC50", "setting": "Bos taurus", "result": 11.6, "unit": "µM"},
      {"measurement": "IC50", "setting": "[1]", "result": 11.7, "unit": "µM"}
    ]},
    {"molecule": "COc1ccc2cc(C(C)C(=O)NCC3(C)CCc4c(C)c(O)c(C)c(C)c4O3)ccc2c1", "note": "(stereo not drawn)", "values": [
      {"measurement": "IC50", "setting": "Bos taurus", "result": 3.99, "unit": "µM"},
      {"measurement": "IC50", "setting": "[1]", "result": 4.3, "unit": "µM"}
    ]},
    {"molecule": "COc1ccc2cc([C@H](C)C(=O)OCCC3(C)Cc4c(C)c(O)c(C)c(C)c4O3)ccc2c1", "note": "(stereo in doubt; 2b)", "values": [
      {"measurement": "IC50", "setting": "Bos taurus", "result": 5.2, "unit": "µM"},
      {"measurement": "IC50", "setting": "[1]", "result": 16.6, "unit": "µM"}
    ]},
    {"molecule": "COc1ccc2cc(C(C)C(=O)OCCC3(C)CCc4c(C)c(OC)c(C)c(C)c4O3)ccc2c1", "note": "(stereo not drawn)", "values": [
      {"measurement": "IC50", "setting": "Bos taurus", "result": 14000, "unit": "µM"},
      {"measurement": "IC50", "setting": "[1]", "result": 25, "unit": "µM"}
    ]},
    {"molecule": "COc1ccc2cc(CC(=O)OCCC3(C)CCc4c(C)c(O)c(C)c(C)c4O3)ccc2c1", "note": "(stereo not drawn)", "values": [
      {"measurement": "IC50", "setting": "Bos taurus", "result": 4.5, "unit": "µM"},
      {"measurement": "Inhibition", "setting": "[2]", "result": 44, "unit": "%"}
    ]},
    {"molecule": "COc1ccc2cc([C@@H](C)C(=O)NCC3(C)CCc4c(C)c(O)c(C)c(C)c4O3)ccc2c1", "note": "(stereo partly drawn)", "values": [
      {"measurement": "IC50", "setting": "Bos taurus", "result": 4.8, "unit": "µM"},
      {"measurement": "IC50", "setting": "[1]", "result": 4.5, "unit": "µM"}
    ]},
    {"molecule": "COc1ccc2cc([C@H](C)C(=O)NCC3(C)CCc4c(C)c(OC(C)=O)c(C)c(C)c4O3)ccc2c1", "note": "(stereo partly drawn)", "values": [
      {"measurement": "IC50", "setting": "[1]", "result": 4, "unit": "µM"}
    ]},
    {"molecule": "COc1ccc2cc(C(C)C(=O)NCCC3(C)Cc4c(C)c(O)c(C)c(C)c4O3)ccc2c1", "note": "(stereo not drawn)", "values": [
      {"measurement": "IC50", "setting": "Bos taurus", "result": 5.6, "unit": "µM"},
      {"measurement": "IC50", "setting": "[1]", "result": 1.9, "unit": "µM"}
    ]},
    {"molecule": "COc1ccc2cc(C(C)C(=O)NCC3(C)CCc4c(C)c(OC(C)=O)c(C)c(C)c4O3)ccc2c1", "note": "(stereo not drawn)", "values": [
      {"measurement": "IC50", "setting": "Bos taurus", "result": 1.6, "unit": "µM"},
      {"measurement": "IC50", "setting": "[1]", "result": 3.3, "unit": "µM"}
    ]},
    {"molecule": "COc1ccc2cc(C(C)C(=O)OCC3(C)Cc4c(C)c(O)c(C)c(C)c4O3)ccc2c1", "note": "(stereo not drawn)", "values": [
      {"measurement": "IC50", "setting": "Bos taurus", "result": 4.83, "unit": "µM"},
      {"measurement": "IC50", "setting": "[1]", "result": 7.3, "unit": "µM"}
    ]},
    {"molecule": "COc1ccc2cc(CC(=O)O)ccc2c1", "note": "[6-METHOXY-2-NAPHTHYLACETIC ACID]", "values": [
      {"measurement": "Inhibition", "setting": "[2]", "result": 5, "unit": "%"}
    ]},
    {"molecule": "Cc1c(C)c2c(c(C)c1O)CCC(C)(CCO)O2", "note": "(stereo not drawn)", "values": [
      {"measurement": "IC50", "setting": "Bos taurus", "result": 3.82, "unit": "µM"},
      {"measurement": "Inhibition", "setting": "[2]", "result": 30, "unit": "%"}
    ]},
    {"molecule": "COc1ccc2cc([C@@H](C)C(=O)OCC[C@@]3(C)CCc4c(C)c(O)c(C)c(C)c4O3)ccc2c1", "values": [
      {"measurement": "IC50", "setting": "[1]", "result": 22, "unit": "µM"}
    ]},
    {"molecule": "COc1ccc2cc([C@H](C)C(=O)OCCC3(C)CCc4c(C)c(O)c(C)c(C)c4O3)ccc2c1", "note": "(stereo partly drawn)", "values": [
      {"measurement": "IC50", "setting": "Bos taurus", "result": 7.66, "unit": "µM"},
      {"measurement": "IC50", "setting": "[1]", "result": 12.9, "unit": "µM"}
    ]}
  ]
}
